One test concerns Candida albicans. Briefly: Antifungal activity against Candida albicans. The format is functional, organism-based. In short, it runs like this:
(§1)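 In vitro susceptibility test on yeasts, run by the National Committee for Clinical and Laboratory Standards procedure.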

For the next test, the system named is Cryptococcus neoformans. Briefly: Antifungal activity against Cryptococcus neoformans. It is filed as functional, organism-based. In short, it runs like this: as §1
The test system of a further test is Candida parapsilosis. The test can be described thus: Antifungal activity against Candida parapsilosis. The format is functional, organism-based. An outline of the steps:
as §1

The next test deals with Candida tropicalis. Briefly: Antifungal activity against Candida tropicalis. It is filed as functional, organism-based. An outline of the steps: as §1
The next test relates to Sporothrix schenckii. The test can be described thus: Antifungal activity against Sporothrix schenckii. The format is functional, organism-based.
The test system of the next test is Aspergillus fumigatus. The test can be described thus: Antifungal activity against Aspergillus fumigatus. The format is functional, organism-based.
Another test has as its system Trichophyton rubrum. The test can be described thus: Antifungal activity against Trichophyton rubrum. It is filed as functional, organism-based.
For a further test, the system named is Fonsecaea pedrosoi. The test can be described thus: Antifungal activity against Fonsecaea pedrosoi. It is filed as functional, organism-based.
A further test deals with A549. Briefly: Cytotoxicity against human A549 cells after 96 hrs by MTT assay. The format is functional, cell-based. To be noted: A549, 96 h. (In general: Formazan colour is commonly taken as a measure of viable cells.)

The source made the active and inactive calls. The rule behind the calls is not given here.

Take `O=S(=O)(O)O[C@H]1[C@H](Oc2cc(O)cc(/C=C\c3ccc(O)cc3)c2)O[C@H](CO)[C@@H](O)[C@@H]1O`: the result with Candida albicans, with Cryptococcus neoformans, in the test on Candida parapsilosis, in the test on Candida tropicalis, in the test on Sporothrix schenckii and in the test on Aspergillus fumigatus was inactive. For the same compound, the outcome in the test on Trichophyton rubrum and with Fonsecaea pedrosoi was inactive.
On to `O=S(=O)(O)Oc1cc(/C=C\c2ccc(O)cc2)cc(O[C@@H]2O[C@H](CO)[C@@H](O)[C@H](O)[C@H]2O)c1`, for which the result in the test with Candida albicans, in the test on Cryptococcus neoformans, with Candida parapsilosis, with Candida tropicalis, in the test on Sporothrix schenckii and with Aspergillus fumigatus was inactive. Moreover, the outcome in the test on Trichophyton rubrum and in the test on Fonsecaea pedrosoi was inactive.
Take `O=S(=O)(O)Oc1ccc(/C=C/c2cc(O)cc(O[C@@H]3O[C@H](CO)[C@@H](O)[C@H](O)[C@H]3O)c2)cc1`: the outcome with Candida albicans, with Cryptococcus neoformans, in the test on Candida parapsilosis, in the test on Candida tropicalis, with Sporothrix schenckii and in the test with Aspergillus fumigatus was inactive. The result in the test on Trichophyton rubrum and in the test on Fonsecaea pedrosoi was inactive.
Consider `O=S(=O)(O)Oc1cc(/C=C/c2ccc(O)cc2)cc(O[C@@H]2O[C@H](CO)[C@@H](O)[C@H](O)[C@H]2O)c1`, for which the outcome in the test with Candida albicans, in the test on Cryptococcus neoformans, in the test with Candida parapsilosis, with Candida tropicalis, in the test on Sporothrix schenckii and in the test with Aspergillus fumigatus was inactive. Besides, the outcome with Trichophyton rubrum and with Fonsecaea pedrosoi was inactive.
As to `O=S(=O)(O)O[C@H]1[C@H](Oc2cc(O)cc(/C=C/c3ccc(O)cc3)c2)O[C@H](CO)[C@@H](O)[C@@H]1O`, the outcome with Candida albicans, in the test on Cryptococcus neoformans, in the test with Candida parapsilosis, in the test with Candida tropicalis, with Sporothrix schenckii and in the test on Aspergillus fumigatus was inactive. The outcome in the test with Trichophyton rubrum and in the test on Fonsecaea pedrosoi was inactive.
In the case of `O=S(=O)(O)O[C@H]1[C@H](O)[C@@H](O)[C@H](Oc2cc(O)cc(/C=C\c3ccc(O)cc3)c2)O[C@@H]1CO`, the result with Candida albicans, in the test with Cryptococcus neoformans, in the test with Candida parapsilosis, in the test on Candida tropicalis, in the test on Sporothrix schenckii and with Aspergillus fumigatus was inactive. The outcome in the test on Trichophyton rubrum and in the test on Fonsecaea pedrosoi was inactive.
Regarding `O=S(=O)(O)OC[C@H]1O[C@@H](Oc2cc(O)cc(/C=C\c3ccc(O)cc3)c2)[C@H](O)[C@@H](O)[C@@H]1O`, the outcome in the test with Candida albicans, in the test with Cryptococcus neoformans, in the test with Candida parapsilosis, in the test with Candida tropicalis, in the test with Sporothrix schenckii and in the test with Aspergillus fumigatus was inactive. The result with Trichophyton rubrum and in the test on Fonsecaea pedrosoi was inactive.
For `O=S(=O)(O)OC[C@H]1O[C@@H](Oc2cc(O)cc(/C=C/c3ccc(O)cc3)c2)[C@H](O)[C@@H](O)[C@@H]1O`, the result in the test on Candida albicans, in the test with Cryptococcus neoformans, with Candida parapsilosis, with Candida tropicalis, in the test with Sporothrix schenckii and in the test on Aspergillus fumigatus was inactive. Besides, the outcome in the test on Trichophyton rubrum and in the test on Fonsecaea pedrosoi was inactive.
As usually defined, the IC50 is the midpoint of a concentration-inhibition curve. Read a high IC50 as weaker potency. Turning to `O=S(=O)([O-])O[C@H]1[C@H](O)[C@@H](O)[C@H](Oc2cc(O)cc(/C=C/c3ccc(O)cc3)c2)O[C@@H]1CO.[K+]`, the IC50 in the test with A549 was 80 µg/mL. Also, the result with Candida albicans, with Cryptococcus neoformans, with Candida parapsilosis, in the test on Candida tropicalis, in the test on Sporothrix schenckii and with Aspergillus fumigatus was inactive. The outcome in the test with Trichophyton rubrum and in the test on Fonsecaea pedrosoi was inactive.

Source of the values: ChEMBL document CHEMBL1155603, “Stilbene glycoside sulfates from Polygonum cuspidatum” (J Nat Prod, 2000).
